Measured values from ChEMBL document CHEMBL1139732, “Identification and optimisation of 5-amino-7-aryldihydro-1,4-diazepines as 5-HT2A ligands” (Bioorg Med Chem Lett, 2006).

Tests used:
[1] = target: 5-hydroxytryptamine receptor 2A (Homo sapiens, UniProt P28223); test: Displacement of [3H]ketanserin from human 5HT2A receptor expressed in CHOK1 cells; format: cell-based, CHO-K1
Outline: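 Membranes from confluent CHO K1 cells expressing human 5-HT2A were incubated with [3H]ketanserin (76 Ci/mmol) for 15 min at 37 °C with shaking at 180 rpm. Buffer was 50 mM Tris pH 7.7, 0.1% ascorbate, pargyline, MgSO4 and 0.5 mM EDTA. Bound and free ligand were separated by GF/B filtration and the filters counted. Mianserin defined non-specific binding. Five-point log titrations were fitted with a four-parameter curve to give IC50 and Ki.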

[2] = target: T1, 5-hydroxytryptamine receptor 2C (Homo sapiens, UniProt P28335); test: Binding affinity to 5HT2C receptor
T1 sequence (P28335 whole entry): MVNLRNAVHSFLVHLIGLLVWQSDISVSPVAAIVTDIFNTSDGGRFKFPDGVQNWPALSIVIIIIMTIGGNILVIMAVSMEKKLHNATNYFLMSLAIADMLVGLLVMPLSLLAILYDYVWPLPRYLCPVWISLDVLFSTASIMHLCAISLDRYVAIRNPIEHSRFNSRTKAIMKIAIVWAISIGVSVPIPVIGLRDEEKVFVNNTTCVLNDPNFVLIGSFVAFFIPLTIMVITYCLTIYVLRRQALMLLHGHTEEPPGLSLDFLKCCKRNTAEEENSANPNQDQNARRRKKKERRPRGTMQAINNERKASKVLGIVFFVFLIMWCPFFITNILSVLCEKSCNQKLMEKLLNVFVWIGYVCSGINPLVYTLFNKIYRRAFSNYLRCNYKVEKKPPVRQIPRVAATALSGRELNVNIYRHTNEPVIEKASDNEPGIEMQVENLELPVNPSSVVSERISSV

[3] = target: Voltage-gated inwardly rectifying potassium channel KCNH2 (Homo sapiens, UniProt Q12809); test: Activity at HERG potassium channel; format: functional
[4] = target: 5-hydroxytryptamine receptor 2A (Rattus norvegicus, UniProt P14842); test: Binding affinity to rat 5HT2A receptor
Chain of 5-hydroxytryptamine receptor 2A (Rattus norvegicus, UniProt P14842) (P14842 whole entry): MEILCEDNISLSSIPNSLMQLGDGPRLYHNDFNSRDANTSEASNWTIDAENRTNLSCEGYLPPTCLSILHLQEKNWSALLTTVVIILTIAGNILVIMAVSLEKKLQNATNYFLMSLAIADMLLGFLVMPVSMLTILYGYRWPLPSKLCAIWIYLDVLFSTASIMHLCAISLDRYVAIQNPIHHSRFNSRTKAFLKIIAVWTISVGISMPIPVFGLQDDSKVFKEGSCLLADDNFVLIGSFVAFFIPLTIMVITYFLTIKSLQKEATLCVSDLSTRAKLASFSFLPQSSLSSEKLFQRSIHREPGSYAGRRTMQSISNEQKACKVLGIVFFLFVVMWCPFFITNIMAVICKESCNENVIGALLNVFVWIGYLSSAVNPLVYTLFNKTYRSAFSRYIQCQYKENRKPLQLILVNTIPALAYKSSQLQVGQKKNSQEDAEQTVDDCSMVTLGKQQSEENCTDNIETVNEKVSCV

Chain of 5-hydroxytryptamine receptor 2A (Homo sapiens, UniProt P28223) (P28223 whole entry): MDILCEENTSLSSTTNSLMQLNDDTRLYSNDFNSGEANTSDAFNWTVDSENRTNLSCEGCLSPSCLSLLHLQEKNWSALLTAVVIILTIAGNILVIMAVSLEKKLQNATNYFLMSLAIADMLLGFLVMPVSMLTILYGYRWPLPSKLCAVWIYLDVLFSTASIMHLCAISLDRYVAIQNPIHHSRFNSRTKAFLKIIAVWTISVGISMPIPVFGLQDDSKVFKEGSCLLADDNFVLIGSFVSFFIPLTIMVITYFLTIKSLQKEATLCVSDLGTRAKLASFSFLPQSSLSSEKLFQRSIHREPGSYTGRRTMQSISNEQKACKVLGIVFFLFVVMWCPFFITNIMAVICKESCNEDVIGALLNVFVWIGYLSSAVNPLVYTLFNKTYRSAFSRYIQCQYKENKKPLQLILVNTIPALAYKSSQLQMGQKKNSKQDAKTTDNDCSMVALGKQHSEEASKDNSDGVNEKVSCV
Chain of Voltage-gated inwardly rectifying potassium channel KCNH2 (Q12809 whole entry): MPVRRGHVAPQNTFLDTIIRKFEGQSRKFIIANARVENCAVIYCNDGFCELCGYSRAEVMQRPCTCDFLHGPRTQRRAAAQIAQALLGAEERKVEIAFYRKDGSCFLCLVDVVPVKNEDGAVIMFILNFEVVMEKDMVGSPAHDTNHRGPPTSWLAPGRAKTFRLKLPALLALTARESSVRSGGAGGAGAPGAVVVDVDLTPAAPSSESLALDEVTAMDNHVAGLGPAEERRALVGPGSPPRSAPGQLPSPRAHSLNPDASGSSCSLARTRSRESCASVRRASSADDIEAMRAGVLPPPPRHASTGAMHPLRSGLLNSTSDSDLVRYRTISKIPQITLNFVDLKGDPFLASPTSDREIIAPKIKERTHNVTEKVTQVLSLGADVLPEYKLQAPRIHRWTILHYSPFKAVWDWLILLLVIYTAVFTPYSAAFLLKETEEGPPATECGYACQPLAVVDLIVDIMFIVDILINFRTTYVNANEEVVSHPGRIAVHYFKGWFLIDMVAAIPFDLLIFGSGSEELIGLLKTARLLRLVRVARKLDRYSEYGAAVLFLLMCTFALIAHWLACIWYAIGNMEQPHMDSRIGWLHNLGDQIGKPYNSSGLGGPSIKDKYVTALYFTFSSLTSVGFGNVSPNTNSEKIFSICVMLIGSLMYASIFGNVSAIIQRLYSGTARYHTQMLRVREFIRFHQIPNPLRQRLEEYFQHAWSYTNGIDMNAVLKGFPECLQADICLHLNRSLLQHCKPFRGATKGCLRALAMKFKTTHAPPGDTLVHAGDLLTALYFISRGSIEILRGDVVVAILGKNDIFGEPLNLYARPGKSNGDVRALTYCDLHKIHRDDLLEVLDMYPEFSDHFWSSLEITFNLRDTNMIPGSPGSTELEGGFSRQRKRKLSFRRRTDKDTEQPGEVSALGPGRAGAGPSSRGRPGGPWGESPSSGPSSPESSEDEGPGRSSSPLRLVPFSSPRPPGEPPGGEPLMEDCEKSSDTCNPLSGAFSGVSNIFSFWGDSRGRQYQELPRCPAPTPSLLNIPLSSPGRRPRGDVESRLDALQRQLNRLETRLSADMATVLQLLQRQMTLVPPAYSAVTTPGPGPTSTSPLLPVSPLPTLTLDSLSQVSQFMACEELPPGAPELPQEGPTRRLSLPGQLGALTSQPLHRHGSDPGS

SMILES | IC50 [1] | IC50 [2] | Activity [3] | IC50 [4]
CC(C)(C)NC1=NCCNC(c2ccccc2)=C1 | 35 nM | 1050 nM | > 1000 nM | 
CC(C)(C)NC1=NCCNC(c2ccc(F)cc2F)=C1 | 11 nM |  | > 1000 nM | 
CCC1(NC2=NCCNC(c3ccc(F)cc3)=C2)CCCC1 | 0.8 nM |  | > 1000 nM | 
CC(C)(NC1=NCCNC(c2ccc(F)cc2F)=C1)C1CCC1 | 1.4 nM |  | > 1000 nM | 
COc1ccc(C2=CC(NC(C)(C)C)=NCCN2)cc1 | 534 nM |  | > 1000 nM | 
CC(C)(C)NC1=NCCNC(c2ccc(F)cc2)=C1 | 21 nM | 637 nM | > 1000 nM | 
Cc1ccc(C2=CC(NC(C)(C)Cc3ccccc3)=NCCN2)cc1 | 2.4 nM |  | 300 nM | 
CC(C)(C)NC1=NCCNC(c2ccc(C#N)cc2)=C1 | 2800 nM |  | > 1000 nM | 
CCC(CC)(CC)NC1=NCCNC(c2ccc(F)cc2F)=C1 | 3.7 nM | 86 nM | > 1000 nM | 
Cc1ccc(C2=CC(NC(C)(C)C)=NCCN2)c(C)c1 | 71 nM |  | > 1000 nM | 
Cc1ccc(C2=CC(NC(C)(C)C)=NCCN2)c(F)c1 | 14 nM |  | > 1000 nM | 
CCC1(NC2=NCCNC(c3ccc(F)cc3F)=C2)CCCC1 | 1.1 nM | 27 nM | > 1000 nM | 2.3 nM
CC(C)(C)NC1=NCCNC(c2ccccc2Cl)=C1 | 76 nM |  | > 1000 nM | 
CC(C)(Cc1ccccc1)NC1=NCCNC(c2ccccc2F)=C1 | 3.8 nM |  | 270 nM | 
CCN(CC)C1=NCCNC(c2ccccc2F)=C1 | > 1000 nM |  | > 1000 nM | 
CC(C)(C)CNC1=NCCNC(c2ccccc2F)=C1 | 1520 nM |  | > 1000 nM | 
CCC(C)(CC)NC1=NCCNC(c2ccc(F)cc2)=C1 | 1.5 nM | 16 nM | > 1000 nM | 
Cc1ccc(C2=CC(N3CCOCC3)=NCCN2)cc1 | > 1000 nM |  | > 1000 nM | 
Cc1ccc(C2=CC(NC(C)(C)C)=NCCN2)cc1 | 11 nM |  | > 1000 nM | 
CCC(C)(CC)NC1=NCCNC(c2ccccc2F)=C1 | 4.5 nM |  | > 1000 nM | 
Cc1ccccc1C1=CC(NC(C)(C)C)=NCCN1 | 112 nM |  | > 1000 nM | 
Cc1ccc(C2=CC(N3CCNCC3)=NCCN2)cc1 | > 1000 nM |  | > 1000 nM | 
CC(C)(C)NC1=NCCNC(c2ccccc2F)=C1 | 18 nM |  | > 1000 nM | 
CCN(CC)C1=NCCNC(c2ccc(C)cc2)=C1 | > 1000 nM |  | > 1000 nM | 
CCC1(NC2=NCCNC(c3ccccc3F)=C2)CCCC1 | 3.6 nM |  | > 1000 nM | 
CCC(C)(CC)NC1=NCCNC(c2ccc(C)cc2)=C1 | 14.9 nM | 75 nM | > 1000 nM | 
CC(C)(C)NC1=NCCNC(c2cccc(C(F)(F)F)c2)=C1 | 514 nM |  | > 1000 nM | 
CC1(NC2=NCCNC(c3ccc(F)cc3)=C2)CCCCC1 | 1.6 nM |  | > 1000 nM | 
